According to ChEMBL document CHEMBL1130334, “Effect of plasma protein binding on in vivo activity and brain penetration of glycine/NMDA receptor antagonists” (J Med Chem, 1997):

test system: not listed separately; assay: Partition coefficient (logP); assay type: physicochemical; conditions: octanol/water
Method in brief: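 Octanol/pH 7.4 buffer partition; values were either measured or calculated from tables of π values.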

logP	Compound
4.5	Oc1nc2cc(Cl)ccc2c(O)c1-c1ccc2c(c1)Oc1ccccc1O2
2.75	O=c1[nH]c2cc(Cl)ccc2c(O)c1-c1cccc(Oc2ccsc2)c1
3.01	Oc1nc2cc(Cl)ccc2c(O)c1-c1cccc(Cc2ccc(CCN3CCOCC3)cc2)c1

The next lines start with the compound.

Compound	logP
O=C(/C=C/c1c(C(=O)O)[nH]c2cc(Cl)cc(Cl)c12)Nc1ccccc1	2.24
O=C(Cc1ccccc1)c1c(O)c2ccc(Cl)cc2[nH]c1=O	1.66
O=C(c1c(O)nc2cc(Cl)ccc2c1O)C1CC1	0.35
O=C(CC1CCc2cc(Br)cc3[nH]c(=O)c(=O)n1c23)Nc1ccccc1 (configuration not stated)	2.78
CCOC(=O)c1c(O)c2ccc(Cl)cc2[nH]c1=O	0.7
N[C@H](Cc1cc(I)c(OCCc2ccc(O)cc2)c(I)c1)C(=O)O	2
O=C(O)c1cc(O)c2ccc(Cl)cc2n1 [7-CHLOROKYNURENIC ACID]	1.15
O=C(O)c1cc(O)c2c(Cl)cc(Cl)cc2n1	-0.44
Oc1nc2cc(Cl)ccc2c2oc3ccccc3c12	4.34
COc1ccc(CCOc2c(I)cc(C[C@@H](N)C(=O)O)cc2I)cc1	2.65
O=c1[nH]c2cc(Cl)ccc2c(O)c1-c1cccc(Cc2ccccc2)c1	2.83

target: Glutamate NMDA receptor (Rattus norvegicus) (UniProt P35439+Q00959+Q00960+Q00961+Q62645+Q8VHN2+Q9R1M7); assay: Protein binding index(PBI) reflects the relative displacement of [3H]glycine from rat cortical membranes in the presence and absence of 0.2% human serum albumin; assay type: cell membranes; conditions: Membrane
Method in brief: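 [³H]glycine displacement from rat cortical membranes, with and without 0.2% (w/v) human serum albumin. Separation by centrifugation. Index = IC50 with albumin / IC50 without albumin.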

PBI	Compound
3.7	Nc1c(-c2ccccc2)c(O)nc2cc(Cl)ccc12
8.2	Oc1ccccc1-c1cc2ccc(Cl)cc2nc1O
41	N[C@H](Cc1cc(I)c(OCCc2ccc(O)cc2)c(I)c1)C(=O)O
26.5	O=C(O)c1cc(O)c2c(Cl)cc(Cl)cc2n1
28.5	Oc1nc2cc(Cl)ccc2c2oc3ccccc3c12
11.7	COc1ccc(CCOc2c(I)cc(C[C@@H](N)C(=O)O)cc2I)cc1
32	CC/C=C1\NC(=O)C(c2cccc(Oc3ccccc3)c2)=C1O

target: Albumin (Homo sapiens, UniProt P02768); assay: Human serum albumin index was measured by retention time on an HPLC column containing human albumin; conditions: not given
Sequence (P02768 whole entry): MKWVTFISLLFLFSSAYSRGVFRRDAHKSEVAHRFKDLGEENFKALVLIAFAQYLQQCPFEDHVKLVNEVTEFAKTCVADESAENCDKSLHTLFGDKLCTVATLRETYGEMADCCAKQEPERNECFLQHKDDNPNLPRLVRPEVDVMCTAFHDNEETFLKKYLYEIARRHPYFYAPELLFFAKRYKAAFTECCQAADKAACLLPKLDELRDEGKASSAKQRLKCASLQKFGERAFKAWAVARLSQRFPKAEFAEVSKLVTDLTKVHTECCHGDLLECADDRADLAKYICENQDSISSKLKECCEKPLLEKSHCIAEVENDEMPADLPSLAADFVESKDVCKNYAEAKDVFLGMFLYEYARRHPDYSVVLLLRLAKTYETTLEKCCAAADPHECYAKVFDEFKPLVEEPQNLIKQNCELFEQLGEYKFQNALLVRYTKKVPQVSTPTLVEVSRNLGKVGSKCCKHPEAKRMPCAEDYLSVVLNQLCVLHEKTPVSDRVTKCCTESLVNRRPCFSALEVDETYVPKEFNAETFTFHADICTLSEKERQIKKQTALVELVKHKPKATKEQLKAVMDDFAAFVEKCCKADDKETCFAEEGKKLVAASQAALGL
Method in brief: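 HPLC on a column containing human serum albumin. Retention volume of each compound is divided by that of a reference standard and normalized so the standard equals 100.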

HSAI	Compound
3	Cn1cccc1-c1c(O)nc2cc(Cl)ccc2c1O
117	Oc1nc2cc(Cl)ccc2c(O)c1-c1cccc(-c2ccccc2)c1
322	Oc1nc2cc(Cl)ccc2c(O)c1-c1cccc(-n2ccc3ccccc32)c1
58	O=C(c1ccccc1)c1cccc(-c2c(O)nc3cc(Cl)ccc3c2O)c1
260	Oc1nc2cc(Cl)ccc2c(O)c1-c1ccc2c(c1)Oc1ccccc1O2
837	CCc1cc(Cl)cc2nc(O)c(-c3cccc(Oc4ccccc4)c3)c(O)c12
82	O=c1[nH]c2cc(Cl)ccc2c(O)c1-c1cccc(Oc2ccsc2)c1
6	Oc1nc2cc(Cl)ccc2c(O)c1-c1ccco1
118	Oc1nc2cc(Cl)ccc2c(O)c1-c1cccc(OCc2ccccc2)c1
11	Oc1nc2cc(Cl)ccc2c(O)c1-c1ccsc1
118	COc1ccccc1Cc1cccc(-c2c(O)nc3cc(Cl)ccc3c2O)c1
8	Oc1nc2cc(Cl)ccc2c(O)c1-c1ccc(F)cc1
9	O=C(O)c1cccc(-c2c(O)nc3cc(Cl)ccc3c2O)c1
629	Oc1nc2cc(Cl)ccc2c(O)c1-c1cccc(Cc2cccc3ccccc23)c1
577	Oc1nc2cc(Cl)ccc2c(O)c1-c1cccc(C#Cc2ccccc2)c1
68	Oc1nc2cc(Cl)ccc2c(O)c1-c1cccc(NCc2ccsc2)c1

HSAI	Compound
163	Cc1ccccc1Oc1cccc(-c2c(O)nc3cc(Cl)ccc3c2O)c1
50	Oc1nc2cc(Cl)ccc2c(O)c1-c1cccc(Cc2ccoc2)c1
56	COCCOCOc1ccc(Cc2cccc(-c3c(O)nc4cc(Cl)ccc4c3O)c2)cc1
267	CSc1ccc(Cc2cccc(-c3c(O)nc4cc(Cl)ccc4c3O)c2)cc1
13	CN(C)Cc1sccc1Oc1cccc(-c2c(O)nc3cc(Cl)ccc3c2O)c1
31	C=C(C)COc1cccc(-c2c(O)nc3cc(Cl)ccc3c2O)c1
49	Oc1nc2cc(Cl)ccc2c(O)c1-c1cccc(Cc2ccc(CCN3CCOCC3)cc2)c1
57	Cc1cn(-c2c(O)nc3cc(Cl)ccc3c2O)c2ccccc12
10	COc1cccc(-c2c(O)nc3cc(Cl)ccc3c2O)c1
13	CNCc1ccc(Cc2cccc(-c3c(O)nc4cc(Cl)ccc4c3O)c2)cc1
571	Oc1nc2cc(Cl)ccc2c(O)c1-c1cccc(C2=CCc3ccccc32)c1
310	Cc1ccc(Oc2cccc(-c3c(O)nc4cc(Cl)ccc4c3O)c2)cc1
13	Cc1ccc(-c2c(O)nc3cc(Cl)ccc3c2O)cc1
21	Oc1nc2cc(Cl)ccc2c(O)c1-c1cccc(OCC2CC2)c1
140	CN(Cc1cccc(-c2c(O)nc3cc(Cl)ccc3c2O)c1)c1ccccc1
14	Cc1cccc(-c2c(O)nc3cc(Cl)ccc3c2O)c1

Continued, compound first:

Compound	HSAI
O=C(c1ccco1)c1c(O)nc2cc(Cl)ccc2c1O	3
CC(=O)c1cc(Cc2cccc(-c3c(O)c4ccc(Cl)cc4[nH]c3=O)c2)ccc1O	75
O=C(/C=C/c1c(C(=O)O)[nH]c2cc(Cl)cc(Cl)c12)Nc1ccccc1	197
O=C(c1ccc(Cl)s1)c1c(O)nc2cc(Cl)ccc2c1O	26
Nc1c(-c2ccccc2)c(=O)[nH]c2cc(Cl)ccc12	7
COc1ccc(-c2c(O)c3ccc(Cl)cc3[nH]c2=O)cc1	8
O=C(CCc1c(C(=O)O)[nH]c2cc(Cl)cc(Cl)c12)Nc1ccccc1	142
O=C(Cc1ccccc1)c1c(O)c2ccc(Cl)cc2[nH]c1=O	28
O=C(OCCc1ccsc1)c1c(O)nc2cc(Cl)ccc2c1O	45
O=c1[nH]c2ccccc2c(O)c1-c1ccccc1	2
O=C(c1c(O)nc2cc(Cl)ccc2c1O)c1csc2ccccc12	59
CCc1cc(Cl)cc2nc(O)c(-c3ccccc3)c(O)c12	103
O=C(c1c(O)nc2cc(Cl)ccc2c1O)C1CC1	6
O=C(CC1CCc2cc(Br)cc3[nH]c(=O)c(=O)n1c23)Nc1ccccc1 (configuration not stated)	24
O=C(OCC#Cc1cccc(O)c1)c1c(O)c2ccc(Cl)cc2[nH]c1=O	213
O=C(c1ccc(Br)s1)c1c(O)nc2cc(Cl)ccc2c1O	40

Compound	HSAI
O=C(c1cccs1)c1c(O)c2ccc(Cl)cc2[nH]c1=O	9
Oc1ccccc1-c1cc2ccc(Cl)cc2nc1O	15
N[C@H](Cc1cc(I)c(OCCc2ccc(O)cc2)c(I)c1)C(=O)O	16
O=C(O)c1cc(O)c2ccc(Cl)cc2n1 [7-CHLOROKYNURENIC ACID]	2
CCOC(=O)c1c(O)c2ccc(I)cc2[nH]c1=O	7
O=C(O)c1cc(O)c2c(Cl)cc(Cl)cc2n1	5
Oc1nc2cc(Cl)ccc2c2oc3ccccc3c12	70
O=[N+]([O-])c1cc([N+](=O)[O-])c2nc(O)c(O)nc2c1	4
COc1ccc(CCOc2c(I)cc(C[C@@H](N)C(=O)O)cc2I)cc1	32
CC/C=C1\NC(=O)C(c2cccc(Oc3ccccc3)c2)=C1O	42
O=c1[nH]c2cc(Cl)ccc2c(O)c1-c1cccc(Cc2ccccc2)c1	126
C=CCOC(=O)c1c(O)c2ccc(Cl)cc2[nH]c1=O	6
O=c1[nH]c2cc(Cl)ccc2c(O)c1-c1cccc(NCc2ccccc2)c1	76
CCOC(=O)c1c(O)c2ccc([N+](=O)[O-])cc2[nH]c1=O	1
O=C(OCCc1cccs1)c1c(O)nc2cc(Cl)ccc2c1O	44

target: Glutamate NMDA receptor; assay: Affinity for the glycine binding site on rat N-methyl-D-aspartate glutamate receptor 1, determined by displacement of the glycine site antagonist [3H]L-689,560 from rat cortical membranes; assay type: cell membranes, Membrane; conditions: not given

IC50 [µM]	Compound
0.818	Cn1cccc1-c1c(O)nc2cc(Cl)ccc2c1O
0.0036	O=C(c1ccccc1)c1cccc(-c2c(O)nc3cc(Cl)ccc3c2O)c1
0.00195	CCc1cc(Cl)cc2nc(O)c(-c3cccc(Oc4ccccc4)c3)c(O)c12
0.0122	Oc1nc2cc(Cl)ccc2c(O)c1-c1cccc(OCc2ccccc2)c1
0.352	Oc1nc2cc(Cl)ccc2c(O)c1-c1ccsc1
0.008	COc1ccccc1Cc1cccc(-c2c(O)nc3cc(Cl)ccc3c2O)c1
0.658	Oc1nc2cc(Cl)ccc2c(O)c1-c1ccc(F)cc1
0.0756	O=C(O)c1cccc(-c2c(O)nc3cc(Cl)ccc3c2O)c1
0.0279	Oc1nc2cc(Cl)ccc2c(O)c1-c1cccc(Cc2cccc3ccccc23)c1
0.0343	Oc1nc2cc(Cl)ccc2c(O)c1-c1cccc(C#Cc2ccccc2)c1
0.0013	Cc1ccccc1Oc1cccc(-c2c(O)nc3cc(Cl)ccc3c2O)c1
0.0089	Oc1nc2cc(Cl)ccc2c(O)c1-c1cccc(Cc2ccoc2)c1
0.0036	COCCOCOc1ccc(Cc2cccc(-c3c(O)nc4cc(Cl)ccc4c3O)c2)cc1
0.0024	CSc1ccc(Cc2cccc(-c3c(O)nc4cc(Cl)ccc4c3O)c2)cc1
0.0326	CN(C)Cc1sccc1Oc1cccc(-c2c(O)nc3cc(Cl)ccc3c2O)c1
0.0109	C=C(C)COc1cccc(-c2c(O)nc3cc(Cl)ccc3c2O)c1
0.009	Oc1nc2cc(Cl)ccc2c(O)c1-c1cccc(Cc2ccc(CCN3CCOCC3)cc2)c1
0.204	COc1cccc(-c2c(O)nc3cc(Cl)ccc3c2O)c1
0.124	CNCc1ccc(Cc2cccc(-c3c(O)nc4cc(Cl)ccc4c3O)c2)cc1
0.006	Oc1nc2cc(Cl)ccc2c(O)c1-c1cccc(C2=CCc3ccccc32)c1
0.0078	Cc1ccc(Oc2cccc(-c3c(O)nc4cc(Cl)ccc4c3O)c2)cc1
0.391	Cc1ccc(-c2c(O)nc3cc(Cl)ccc3c2O)cc1
0.0378	Oc1nc2cc(Cl)ccc2c(O)c1-c1cccc(OCC2CC2)c1
0.0117	CN(Cc1cccc(-c2c(O)nc3cc(Cl)ccc3c2O)c1)c1ccccc1
0.084	Cc1cccc(-c2c(O)nc3cc(Cl)ccc3c2O)c1

Further lines, the compound ahead of its results:

Compound	IC50 [µM]
CC(=O)c1cc(Cc2cccc(-c3c(O)c4ccc(Cl)cc4[nH]c3=O)c2)ccc1O	0.0427
O=C(/C=C/c1c(C(=O)O)[nH]c2cc(Cl)cc(Cl)c12)Nc1ccccc1	0.001
O=C(c1ccc(Cl)s1)c1c(O)nc2cc(Cl)ccc2c1O	1.52
Nc1c(-c2ccccc2)c(=O)[nH]c2cc(Cl)ccc12	6.75
COc1ccc(-c2c(O)c3ccc(Cl)cc3[nH]c2=O)cc1	0.421
O=C(CCc1c(C(=O)O)[nH]c2cc(Cl)cc(Cl)c12)Nc1ccccc1	0.0364
O=C(OCCc1ccsc1)c1c(O)nc2cc(Cl)ccc2c1O	3
O=c1[nH]c2ccccc2c(O)c1-c1ccccc1	7.5
O=C(c1c(O)nc2cc(Cl)ccc2c1O)c1csc2ccccc12	2.23
O=C(CC1CCc2cc(Br)cc3[nH]c(=O)c(=O)n1c23)Nc1ccccc1 (configuration not stated)	0.024
O=C(c1ccc(Br)s1)c1c(O)nc2cc(Cl)ccc2c1O	0.954
O=C(c1cccs1)c1c(O)c2ccc(Cl)cc2[nH]c1=O	1.09
CCOC(=O)c1c(O)c2ccc(Cl)cc2[nH]c1=O	16.7
N[C@H](Cc1cc(I)c(OCCc2ccc(O)cc2)c(I)c1)C(=O)O	0.426
CCOC(=O)c1c(O)c2ccc(I)cc2[nH]c1=O	30
COc1ccc(CCOc2c(I)cc(C[C@@H](N)C(=O)O)cc2I)cc1	0.545
CC/C=C1\NC(=O)C(c2cccc(Oc3ccccc3)c2)=C1O	0.684
O=c1[nH]c2cc(Cl)ccc2c(O)c1-c1cccc(NCc2ccccc2)c1	0.0096
